Autophagy HCS – autophagy modulators in MEF cells, primary screen, imaging, high-content, MEF GFP-LC3 | calls only at 10 µM (by protocol) | MEF GFP-LC3 puncta imaging; test concentration mostly 10 µM | actives 0.98% (n = 190,000);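 active means percentage of spot-positive cells more than 3 SD above its plate mean, without a fluorescence outlier flag or 80% toxicity; inconclusive means no clear call, values can overlap the other calls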
PERK inh – block of dimerizer-induced PERK translation repression, primary screen, PERK inhibitor project, CHO PERK-DD cells, SEAP luminescence, HTS; Eukaryotic translation initiation factor 2-alpha kinase 3 (Homo sapiens), Q9NZJ5; CHO PERK-DD fusion, SEAP luminescence translation reporter; inhibition, % at 5.6 µM; actives 0.17% (n = 220,000); AID 1416, 2008;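 active means inhibition above the mean inhibition of all tested compounds plus 3 SD, set separately per screening campaign, cut at about 2.9% in these data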;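 further: PERK kinase domain activated by AP20187 dimerizer at 100 nM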
Target sequence (Q9NZJ5 whole entry, looked up, the tested form may be a part): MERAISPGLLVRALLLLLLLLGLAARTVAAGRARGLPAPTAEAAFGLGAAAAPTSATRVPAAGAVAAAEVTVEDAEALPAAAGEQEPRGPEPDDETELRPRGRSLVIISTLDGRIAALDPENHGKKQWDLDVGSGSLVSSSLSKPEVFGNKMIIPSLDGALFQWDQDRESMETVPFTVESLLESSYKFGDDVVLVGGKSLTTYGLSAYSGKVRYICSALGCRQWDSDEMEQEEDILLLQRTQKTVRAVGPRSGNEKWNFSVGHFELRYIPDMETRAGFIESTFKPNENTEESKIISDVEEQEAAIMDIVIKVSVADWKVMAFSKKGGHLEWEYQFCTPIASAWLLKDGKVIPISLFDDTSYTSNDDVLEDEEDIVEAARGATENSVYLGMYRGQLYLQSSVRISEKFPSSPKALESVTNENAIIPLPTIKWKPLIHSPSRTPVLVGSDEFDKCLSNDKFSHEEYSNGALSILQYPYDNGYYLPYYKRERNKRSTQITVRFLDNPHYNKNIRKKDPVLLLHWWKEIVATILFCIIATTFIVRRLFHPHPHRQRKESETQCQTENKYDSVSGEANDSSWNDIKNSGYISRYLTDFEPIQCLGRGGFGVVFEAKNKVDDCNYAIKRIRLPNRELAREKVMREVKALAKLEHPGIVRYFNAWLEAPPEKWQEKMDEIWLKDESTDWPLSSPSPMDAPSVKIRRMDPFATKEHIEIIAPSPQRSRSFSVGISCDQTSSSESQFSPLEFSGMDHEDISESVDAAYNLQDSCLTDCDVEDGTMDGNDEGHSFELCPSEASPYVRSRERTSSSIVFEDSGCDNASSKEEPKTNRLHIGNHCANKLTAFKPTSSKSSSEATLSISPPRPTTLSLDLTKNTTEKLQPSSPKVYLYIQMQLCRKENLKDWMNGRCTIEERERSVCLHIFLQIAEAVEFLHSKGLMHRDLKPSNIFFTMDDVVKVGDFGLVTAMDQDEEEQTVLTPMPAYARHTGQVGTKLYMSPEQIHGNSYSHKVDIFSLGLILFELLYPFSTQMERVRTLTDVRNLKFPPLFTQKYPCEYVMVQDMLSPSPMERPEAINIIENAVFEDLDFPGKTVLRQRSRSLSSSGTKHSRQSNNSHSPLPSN
Dynein cargo inh – inhibitors of GR-EGFP nuclear translocation, primary screen, dynein cargo transport inhibitor project, imaging, high-content, 3617.4 mouse cells | test concentration mostly 20 µM; stimulated with dexamethasone, 1 µM; stronger effect = lower value | z-score, hits read low | actives 0.47% (n = 220,000);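 active means plate z-score of nuclear minus cytoplasmic receptor signal below a set negative limit, without overly bright fluorescence or cell loss, cut at about -3.5 in these data, passing the limit was not always enough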;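 further: z-score of nuclear minus cytoplasmic ring GR-EGFP intensity difference per well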
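Also added: dexamethasone, 1.0 µM final. Medium: tet-free, stripped-serum medium. Detection: fixed, Hoechst-stained cells imaged at 10x for EGFP. Read-out: nuclear-to-cytoplasmic GR-EGFP distribution per well. Times: induction 48 h, compound 1 h, agonist 30 min.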
INS promoter inh – inhibitors of insulin promoter-driven GFP, primary screen, imaging, TRM-6 cells (human fetal islet line), eGFP reporter, cell count; reporter expression induced with tamoxifen; inhibition, % at 2 µM; actives 0.9% (n = 130,000); AID 1273, 2008;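 active means inhibition above the mean plus 3 SD, with well images judged a real hit on visual review, cut at about 60% in these data, passing the limit was not always enough; inconclusive means inhibition over the cutoff but images rejected on review; inactive means inhibition not above the cutoff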
Insulin prom up – insulin promoter activators in MIN6 cells, imaging, high-content screening, mouse beta cells | MIN6 insulin promoter-GFP reporter; stronger effect = higher value | z-score at 5 µM | actives 0.3% (n = 190,000) | AID 1625, 2009;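 active means z-score above 3 at 5 µM with at least 500 cells counted in the well; inconclusive means wells under 500 cells, flagged as cytotoxic or low count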
Dynein inh conf – dynein cargo transport inhibitors, GR-EGFP translocation, confirmation, imaging, high-content imaging, GR-EGFP cells | shares compounds with Dynein cargo inh | 3617.4 GR-EGFP nuclear translocation imaging, dexamethasone-induced | calls only at 20 µM | actives 69% (n = 1,000) | AID 463116, 2010;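 active means inhibition of receptor movement into the nucleus at or above a set limit in both runs, with normal cell brightness and cell count; inconclusive means limit reached in only one run, brightness and count normal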;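 further: dexamethasone at 1 µM final in well for 30 min; nuclear minus cytoplasmic GR-EGFP mean intensity difference in channel 2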
Each line names hits and unclear results; the compound was inactive in the other large screens (follow-up assays come after a bar, where shown). Only some compounds are listed: those with a hit (about 2.1% of all), similar ones and a draw of the others.

O=C1C=CC(=O)N1c1cccc(-c2ccccc2)c1	Dynein cargo inh -3.8 (no result: Autophagy HCS, INS promoter inh, Insulin prom up) | Dynein inh conf inactive
CCCCN(CCCC)C(=O)c1cc(Cl)ccc1[N+](=O)[O-]	none
O=C(N/N=C/c1cccc(OC(=O)c2ccco2)c1)c1ccc(F)cc1	none
CCCCC(CC)C(=O)N1CCN(C(=O)c2ccco2)CC1 (stereo not given)	none
COC/C=C/C1=CC2=CC(=O)C(C)(OC(=O)c3cnc4ccccc4n3)C(=O)C2=CN1Cc1ccc(OC)cc1 (stereo not given)	Dynein cargo inh -5.2 (no result: Autophagy HCS, PERK inh, INS promoter inh) | Dynein inh conf active
CNC(=O)CSc1nnc(-c2ccccc2F)n1CCc1ccccc1	none (no result: Autophagy HCS, INS promoter inh)
CN(C)c1ccc(NC(=O)CN2CCC(O)(c3ccccc3)CC2)cc1	none (no result: INS promoter inh)
c1ccc(Nc2ncnc3[nH]ncc23)cc1	none (no result: Autophagy HCS, INS promoter inh)
O=S(=O)(N/N=C/c1cn(Cc2ccccc2)c2ccccc12)c1ccccc1	none
O=c1oc2ccccc2cc1-c1csc(Nc2nc3ccc(F)cc3s2)n1	none
Clc1ccc(-c2nnc(Sc3nc4ccccc4o3)c3ccccc23)cc1	Dynein cargo inh -4.1 (no result: Insulin prom up) | Dynein inh conf active
Cc1ccc(OCCn2cnc3cc([N+](=O)[O-])ccc3c2=O)cc1	Autophagy HCS active (no result: INS promoter inh)
CCOC(=O)COc1ccc(C(=O)NC2CCCCC2)cc1	Insulin prom up 4.2
S=c1[nH]nc(-c2cc(-c3ccccc3)n[nH]2)n1/N=C/c1ccc(Br)s1	none (no result: Autophagy HCS, INS promoter inh)
O=C(Cc1csc(Nc2nc(=S)[nH]c3ccccc23)n1)N1CCN(c2cccc(C(F)(F)F)c2)CC1	Autophagy HCS active
COc1ccc2c(c1)-c1nc(/N=C/c3ccc(O)cc3)sc1CC2	INS promoter inh 77 (no result: Insulin prom up)
O=C(/C=C/c1ccncc1)c1cc(Cl)ccc1O	none (no result: Autophagy HCS, INS promoter inh)
COC(C/C=C\[C@@H](O)COCc1ccccc1)OC	none (no result: Autophagy HCS, PERK inh, INS promoter inh)
Cc1cc(NC(=O)CSc2nc(-c3ccccc3Cl)nc3c2c(=O)n(C)c(=O)n3C)no1	none (no result: INS promoter inh)
CCOC(=O)C(C(=O)OCC)C(C(=O)OCC)N1CCOCC1 (stereo not given)	Dynein cargo inh -4.6 (no result: Insulin prom up) | Dynein inh conf active
Cc1cc(C)cc(N=Cc2ccc([N+](=O)[O-])s2)c1	none
CCOc1ccc(N2C(=O)CC(Sc3nc4ccc(OCC)cc4s3)C2=O)cc1 (stereo not given)	none (no result: Insulin prom up)
NS(=O)(=O)c1ccc(NC(=O)COC(=O)CCNC(=O)NC23CC4CC(CC(C4)C2)C3)cc1	none (no result: INS promoter inh)
COc1cc(NC(=S)NCCC(c2ccccc2)c2ccccc2)c(OC)cc1Cl	none
CCOc1ccc(NC(=O)/C(C#N)=C/c2ccc(N3CCCC3)c(C)c2)cc1	Autophagy HCS active (no result: INS promoter inh)
O=C(Nc1ccc(C(F)(F)F)cc1)N1CCN(c2ccnc3cc(Cl)ccc23)CC1	none (no result: Autophagy HCS, INS promoter inh)
CCCCCCCn1c2c(c(=N)c3c1CCC3)CCCC2	Autophagy HCS active, Insulin prom up inconclusive
O=[N+]([O-])c1ccc(N2CCN(c3ccc(Cl)nn3)CC2)cc1NC1CC1	none (no result: Insulin prom up) | Dynein inh conf inactive
Cc1nc2ccccn2c1C(=O)NN=C1C2CC3CC(C2)CC1C3	none
O=C(NCc1ccccc1)c1noc2c1CCCCC2	Autophagy HCS active (no result: INS promoter inh)
CC(NC(=O)Nc1ccc([N+](=O)[O-])cc1)C(c1cccs1)N1CCCC1 (stereo not given)	none
COc1ccc(N=C2S/C(=C\c3ccc(OCC(=O)O)cc3)C(=O)N2CCc2c[nH]c3ccccc23)cc1	none (no result: INS promoter inh)
Cc1ccc(C2=NC3(CCCCC3)NC2=S)cc1	INS promoter inh 62
CCOc1cccc(C(=O)Nc2cccc(-c3nnc(-c4ccccc4)o3)c2)c1	none
Cc1ccc2nc(N3CCN(Cc4nnnn4C4CCCC4)CC3)c(C#N)cc2c1	INS promoter inh 100.0 (no result: Insulin prom up)
Cc1ccc(NC(=S)N/N=C/c2c(C)[nH]c3ccccc23)cc1	Autophagy HCS active (no result: INS promoter inh)

Screening data: PubChem BioAssay, several laboratories
